This is a sample that favours compounds with a hit; in the whole collection about 3.2% have one here.
Ecoli rRNA inh – reduced GFP signal of wild-type E. coli, primary screen, bacterial rRNA inhibitor project, GFP/RFP fluorescence, OD600, single point. E. coli WT GFP vs humanized-ribosome RFP mutants, 24 h; stronger effect = lower value; DMSO median 0, no signal -100. AID 720706, 2013. GFP signal change (wild-type ribosome), % (test concentration not listed). 1.6% of 350,000 active;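 active means significant combined selectivity score with lowered wild-type GFP, culture density cut under 30%, mutant RFP and density less affected; inactive means any of these conditions unmet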
DENV2 CPE rescue – inhibitors of DENV2 cytopathic effect, primary screen, cell-based, plate reader, single concentration | DENV2-infected cells, cytopathic effect rescue | CPE inhibition, % at 9.99 µM | 1.7% of 350,000 active; in the data active means CPE inhibition above about 20%, passing the limit was not always enough; inconclusive means no clear call, values can overlap the other calls; tested in BHK-21 cells;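 further: 0% = median of neutral control wells and 100% = median of positive control wells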
PfHsp90 set2 – growth inhibition of PfHsp90-expressing yeast, primary screen, antimalarial PfHsp90 inhibitor project, S. cerevisiae, BacTiter-Glo luminescence, single point, set 2; 0.32% of 310,000 active; inhibition, % at 9.4 µM; BacTiter-Glo ATP, 48 h; yeast lacking PDR1 and PDR3 efflux regulators;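 active means every replicate shows inhibition above about 80%, whatever the replicate mean, limit read from the data; inconclusive means mean inhibition reaches the set limit but some replicate falls short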;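 further: 0% = DMSO neutral controls and 100% = 20 µM radicicol positive controls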
AF4-AF9 inh – inhibitors of AF4 peptide binding to AF9, primary screen, biochemical, AlphaScreen, biotin-AF4 peptide, FLAG-AF9, single point | Protein AF-9 (Homo sapiens), P42568 | inhibition, % at 10 µM | 0.47% of 350,000 active;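 active means every replicate reaching a set inhibition limit, whatever the replicate mean, cut at about 25% in these data; inconclusive means mean inhibition reaches that limit but some replicates miss it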;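 further: 0% = plate neutral control median and 100% = total signal loss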
Target sequence (P42568 whole entry, looked up): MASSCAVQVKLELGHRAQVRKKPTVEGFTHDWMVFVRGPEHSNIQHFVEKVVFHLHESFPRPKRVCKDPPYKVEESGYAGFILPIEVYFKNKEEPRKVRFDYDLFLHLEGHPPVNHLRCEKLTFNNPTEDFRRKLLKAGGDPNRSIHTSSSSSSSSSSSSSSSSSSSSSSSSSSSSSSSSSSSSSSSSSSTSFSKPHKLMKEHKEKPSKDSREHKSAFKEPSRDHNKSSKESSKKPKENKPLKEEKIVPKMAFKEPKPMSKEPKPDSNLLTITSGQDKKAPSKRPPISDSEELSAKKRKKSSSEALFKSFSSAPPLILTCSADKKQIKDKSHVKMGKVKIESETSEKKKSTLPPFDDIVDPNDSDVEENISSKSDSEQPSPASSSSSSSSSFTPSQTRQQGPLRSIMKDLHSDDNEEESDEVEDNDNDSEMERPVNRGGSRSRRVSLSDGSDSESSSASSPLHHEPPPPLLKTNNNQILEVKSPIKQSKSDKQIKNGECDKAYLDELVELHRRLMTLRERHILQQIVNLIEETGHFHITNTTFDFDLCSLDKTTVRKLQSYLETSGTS
Cneo AK release – Cryptococcus neoformans cell lysis inducers, primary screen, AK release luminescence, single concentration. C. neoformans lysis, adenylate kinase release luminescence, 4 h; normalised: neutral wells 0, clomiphene wells 100. AID 651654, 2012. lysis activity, % at 15 µM. 0.2% of 360,000 active;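 active means mean lysis activity across replicates of at least 80%, whatever share of replicates individually reach that level; inactive means mean lysis activity below 80%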
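Test system: log-phase Cryptococcus neoformans yeast cells. Input: 5 × 10^6 yeast cells/mL. Medium: fresh YPD growth medium. Doses: single dose. Incubation: static 4 h at 37 °C with compound, 1 h detection. Measured by: luminescent adenylate kinase detection reagent. Read-out: signal increase indicating cell lysis. Benchmarks: Clomiphene.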
S100A4 inh HTS – inhibitors of S100A4-myosin IIA peptide binding, primary screen, biochemical, fluorescence polarization, TAMRA-MyoIIA peptide. inhibition, % at 10.7 µM. Protein S100-A4 (Homo sapiens), P26447. 0.14% of 360,000 active. AID 652163, 2013;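 active means mean inhibition of at least 70% across replicates, with every replicate also reaching that level; inconclusive means mean inhibition reaches 70% but some replicates fall short; inactive means mean inhibition below 70%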
Target sequence (P26447 whole entry, looked up): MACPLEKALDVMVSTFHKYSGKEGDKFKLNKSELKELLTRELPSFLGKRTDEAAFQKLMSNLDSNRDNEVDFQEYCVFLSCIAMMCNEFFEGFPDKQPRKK
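Compound dosing: one dose per compound; test system: human S100A4 monomer with TAMRA-labelled myosin IIA peptide; probe or stimulus: TAMRA-labelled myosin IIA heavy-chain peptide probe, 5 nM; medium: HEPES buffer with Ca2+, pH 7.2; schedule: 5 min incubation before reading; benchmarks: neutral control DMSO, positive control TFP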
Active calls of the source: *; ? = inconclusive; nt = no result given.

SMILES | Ecoli rRNA inh | DENV2 CPE rescue | PfHsp90 set2 | AF4-AF9 inh | Cneo AK release | S100A4 inh HTS
CSc1ccccc1OCc1cc(C(=O)NCCn2nc(C)cc2C)no1 | -10 | 12 | 0 | -2 | 2 | 0
COc1cccc(/C=N/NC(=O)Cn2nc(C)c([N+](=O)[O-])c2C)c1O | -6 | 3 | -25 | 0 | 3 | 1
CCCCCC(=O)N1C[C@H](n2cc(COC(=O)c3ccccc3)nn2)[C@@H](O)C[C@@H]1c1ccc(Cl)cc1 | 1 | 53* | nt | -1 | -2 | 15
CO[C@H]1CN(C)C(=O)c2cc(NC(=O)C3CC3)ccc2OC[C@H](C)N(CCC(F)(F)F)C[C@@H]1C | -4 | 10 | nt | 2 | 0 | 4
Cc1cc(C(=O)O/N=C(\N)c2ccc(C(C)(C)C)cc2)no1 | 12 | 65* | nt | 2 | 19 | 8
Cc1ccc(NC(=O)CCCSc2nc3ccccc3[nH]2)cc1 | -27 | -4 | 1 | -1 | nt | 1
CCc1nnc(NC(=O)CSc2nnc(COc3cccc(C)c3)o2)s1 | nt | nt | 9 | nt | nt | nt
CN(C)CC(=O)N[C@H]1CC[C@@H](CCNC(=O)C2CCCC2)O[C@H]1CO | 0 | -5 | nt | 0 | -1 | 3
C[C@@H]1CN([C@H](C)CO)C(=O)c2cccc(NS(=O)(=O)c3ccccc3)c2O[C@@H]1CN(C)C(=O)Nc1ccc(F)cc1 | 3 | 34* | nt | -1 | 1 | -9
NS(=O)(=O)c1cccc(NC(=O)CSc2nc3ccc(Cl)cc3[nH]2)c1 | -37* | 4 | 7 | 0 | 4 | 4
O=C(CSc1nc2ccc(Cl)cc2[nH]1)c1cccs1 | -25* | -3 | -23 | -10 | nt | -5
OCCOCCn1c(C2CCCN2c2nc(-c3ccc(F)cc3)cs2)nc2cc(C(F)(F)F)ccc21 (configuration not stated) | 0 | -18 | 108* | nt | -1 | 4
CCC(C(=O)NC1CCCC1)n1c(-c2ccncc2)nc2ccccc21 (configuration not stated) | 4 | 6 | nt | 2 | nt | 4
Cc1noc(C)c1NC(=O)Nc1ccc2c(c1)C(=O)N([C@@H](C)CO)C[C@H](C)[C@@H](CN(C)C(=O)Nc1cccc3ccccc13)O2 | 5 | -6 | nt | 0 | nt | 7
CC[N+](CC)(CC#Cc1ccccc1)CC(=O)c1ccc(Cl)cc1 | -23* | 5 | -5 | 8 | nt | -5
COc1cccc2sc(N(CCCN(C)C)C(=O)c3sc4ccccc4c3Cl)nc12 | -43* | 0 | 8 | 28* | 4 | -5
O=C(NCc1cc(C(F)(F)F)cc(C(F)(F)F)c1)C1CC(c2ccccc2[N+](=O)[O-])=NO1 (configuration not stated) | -27 | -7 | -31 | 8 | 2 | 1
CC(=O)N1N=C(c2ccc(C)cc2)OC1c1ccc(Br)cc1 (configuration not stated) | -51 | -2 | 3 | -6 | nt | -3
CC(C)(C)OC(=O)C[C@H]1C/C=C\C[C@H](CC(=O)N[C@@H](CO)Cc2ccccc2)C(=O)N[C@H](C(C)(C)C)COC1=O | 2 | 63* | -6 | -1 | 1 | 7
CCCNC(=O)[C@H]1[C@H](CO)[C@H]2Cn3c(ccc(/C=C/c4ccccc4)c3=O)[C@@H]1N2C(=O)c1cccnc1 | -4 | 6 | nt | -7 | 0 | 1
O=C(Nc1nc(-c2ccccc2)cs1)c1ccc(S(=O)(=O)N2CCc3ccccc32)cc1 | -3 | ? | -5 | 5 | 1 | -3
C[C@H](CO)N1C[C@H](C)[C@@H](CN(C)S(=O)(=O)c2cccs2)Oc2ccc(NC(=O)CCCCCC(=O)Nc3ccccc3N)cc2C1=O | -1 | 25* | nt | -4 | 0 | -1
CNC[C@@H]1Oc2ncc(-c3cccc(C(=O)N(C)C)c3)cc2C(=O)N([C@@H](C)CO)C[C@@H]1C | 7 | nt | nt | nt | nt | nt
COc1ccc(CCN(C)CCc2ccc(OC)c(OC)c2)cc1OC | nt | -13 | -21 | -2 | 0 | -3
CC(C)C1Cc2[nH]c(=S)[nH]c(=O)c2C(c2ccc(F)cc2)O1 (configuration not stated) | nt | 32* | nt | -3 | 0 | -6
SMILES | Ecoli rRNA inh | DENV2 CPE rescue | PfHsp90 set2 | AF4-AF9 inh | Cneo AK release | S100A4 inh HTS
O=C(NCc1ccco1)C1CCN(C(=O)c2cc3sccc3n2Cc2ccc(F)cc2)CC1 | -29* | 8 | 0 | 11 | 0 | -2
O=C(NC1CCCC1)N[C@H]1C=C[C@@H](CC(=O)N2CCOCC2)O[C@@H]1CO | 3 | 36* | nt | 0 | 1 | -14
CC1=C(C(=O)N(C)C)CC(CC(=O)NCc2cccc3ccccc23)C(=O)N1CCC1=CCCCC1 (configuration not stated) | -27* | -4 | nt | -1 | -2 | 15
C[C@H]1CN([C@@H](C)CO)C(=O)c2cc(NS(=O)(=O)c3cccs3)ccc2O[C@H]1CN(C)C(=O)NC1CCCCC1 | 0 | ? | nt | -1 | -3 | -9
c1ccc(Nc2nc(-c3ccccn3)cs2)cc1 | nt | nt | -8 | nt | 3 | nt
CCC(=O)N1CCCCN2[C@H](C1)[C@H](c1ccc(/C=C/c3ccccc3)cc1)[C@@H]2CO | -58 | 5 | nt | 8 | 1 | 3
O=C(CN1C2CCCC1CC(NC(=O)c1ccccc1)C2)Nc1ccccc1C(F)(F)F (configuration not stated) | -41* | 0 | 7 | 0 | -2 | -4
C[C@H](CO)N1C[C@H](C)[C@@H](CN(C)C(=O)[C@H](Cc2ccccc2)N(C)C)OCc2ccccc2-c2c(n(C)c3ccccc23)C1=O | 0 | -3 | nt | 37* | -1 | -12
O=C(NN1C(=O)/C(=C\c2ccc(O)c([N+](=O)[O-])c2)SC1=S)c1ccccc1Cl | -1 | -6 | 104* | 13 | -2 | -9
C/C=C/c1ccc(C2[C@H]3CNC[C@@H]2N3S(=O)(=O)c2cccc(OC)c2)cc1 (some centres not stated) | 1 | 12 | nt | -5 | nt | -21
C[C@@H]1CN([C@@H](C)CO)C(=O)c2cc(/C=C/c3ccccc3)cnc2O[C@@H]1CN(C)Cc1ccccc1F | -18 | 0 | nt | 14 | -4 | 0
S=c1[nH]nc(COc2ccccc2)n1/N=C/c1ccccc1Cl | -24* | 6 | -16 | 1 | 1 | 4
CC(C)(C)c1ccc(NC(=O)NC2CCCc3ccccc32)cc1 (configuration not stated) | 11 | 39* | -8 | -1 | 0 | -2

Screening data (PubChem)
